Measured values taken from ChEMBL document CHEMBL2375313, “Synthesis, in vitro antitumor evaluation and DNA-binding study of novel tetrahydroquinolines and some derived tricyclic and tetracyclic ring systems” (Eur J Med Chem, 2013).

Legend:
Format in all cases: functional
RPMI-8226 = experiment: Cytotoxicity against human RPMI8226 cells assessed as growth inhibition at 10 uM after 48 hrs by sulphorhodamine B assay; conditions: RPMI-8226, 48 h, read-out: GI
How it was run: (§1)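 NCI-60 one-dose screen per the NCI Drug Evaluation Branch protocol. Cells given a single 10 µM concentration with 48 h continuous exposure. Growth estimated by sulphorhodamine B protein assay. Result expressed as percentage growth inhibition relative to untreated growth.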

NCI-H23 = experiment: Cytotoxicity against human NCI-H23 cells assessed as growth inhibition at 10 uM after 48 hrs by sulphorhodamine B assay; conditions: NCI-H23, 48 h, read-out: GI; how it was run: as §1
SF-295 = experiment: Cytotoxicity against human SF295 cells assessed as growth inhibition at 10 uM after 48 hrs by sulphorhodamine B assay; conditions: SF-295, 48 h, read-out: GI; how it was run: as §1
HCT-116 = experiment: Cytotoxicity against human HCT116 cells assessed as growth inhibition at 10 uM after 48 hrs by sulphorhodamine B assay; conditions: HCT-116, 48 h, read-out: GI; how it was run: as §1
UO-31 = experiment: Cytotoxicity against human UO31 cells assessed as growth inhibition at 10 uM after 48 hrs by sulphorhodamine B assay; conditions: UO-31, 48 h, read-out: GI; how it was run: as §1
CAKI-1 = experiment: Cytotoxicity against human Caki1 cells assessed as growth inhibition at 10 uM after 48 hrs by sulphorhodamine B assay; conditions: CAKI-1, 48 h, read-out: GI; how it was run: as §1
U-251 = experiment: Cytotoxicity against human U251 cells assessed as growth inhibition at 10 uM after 48 hrs by sulphorhodamine B assay; conditions: U-251, 48 h, read-out: GI; how it was run: as §1
IGROV-1 = experiment: Cytotoxicity against human IGROV1 cells assessed as growth inhibition at 10 uM after 48 hrs by sulphorhodamine B assay; conditions: IGROV-1, 48 h, read-out: GI; how it was run: as §1
SK-MEL-2 = experiment: Cytotoxicity against human SK-MEL-2 cells assessed as growth inhibition at 10 uM after 48 hrs by sulphorhodamine B assay; conditions: SK-MEL-2, 48 h, read-out: GI; how it was run: as §1
A549 = experiment: Cytotoxicity against human A549 cells assessed as growth inhibition at 10 uM after 48 hrs by sulphorhodamine B assay; conditions: A549, 48 h, read-out: GI; how it was run: as §1
LOX IMVI = experiment: Cytotoxicity against human LOXIMVI cells assessed as growth inhibition at 10 uM after 48 hrs by sulphorhodamine B assay; conditions: read-out: GI; how it was run: as §1
HL-60(TB) = experiment: Cytotoxicity against human HL-60(TB) cells assessed as growth inhibition at 10 uM after 48 hrs by sulphorhodamine B assay; conditions: HL-60, 48 h, read-out: GI
How it was run: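 NCI-60 one-dose primary screen run to the Drug Evaluation Branch protocol. Cells are exposed to a single 10 µM concentration for 48 h continuously, and growth is read by SRB protein assay. Data are reported as percent growth of treated cells, expressed as % growth inhibition.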

HOP-92 = experiment: Cytotoxicity against human HOP92 cells assessed as growth inhibition at 10 uM after 48 hrs by sulphorhodamine B assay; conditions: HOP-92, 48 h, read-out: GI; how it was run: as §1
MCF7 = experiment: Cytotoxicity against human MCF7 cells assessed as growth inhibition at 10 uM after 48 hrs by sulphorhodamine B assay; conditions: MCF7, 48 h, read-out: GI; how it was run: as §1
SF-268 = experiment: Cytotoxicity against human SF268 cells assessed as growth inhibition at 10 uM after 48 hrs by sulphorhodamine B assay; conditions: SF-268, 48 h, read-out: GI; how it was run: as §1
SNB-19 = experiment: Cytotoxicity against human SNB19 cells assessed as growth inhibition at 10 uM after 48 hrs by sulphorhodamine B assay; conditions: SNB-19, 48 h, read-out: GI; how it was run: as §1
SR = experiment: Cytotoxicity against human SR cells assessed as growth inhibition at 10 uM after 48 hrs by sulphorhodamine B assay; conditions: read-out: GI; how it was run: as §1
A498 = experiment: Cytotoxicity against human A498 cells assessed as growth inhibition at 10 uM after 48 hrs by sulphorhodamine B assay; conditions: A498, 48 h, read-out: GI; how it was run: as §1
MDA-MB-468 = experiment: Cytotoxicity against human MDA-MB-468 cells assessed as growth inhibition at 10 uM after 48 hrs by sulphorhodamine B assay; conditions: MDA-MB-468, 48 h, read-out: GI; how it was run: as §1
MOLT-4 = experiment: Cytotoxicity against human MOLT4 cells assessed as growth inhibition at 10 uM after 48 hrs by sulphorhodamine B assay; conditions: MOLT-4, 48 h, read-out: GI; how it was run: as §1
CCRF-CEM = experiment: Cytotoxicity against human CCRF-CEM cells assessed as growth inhibition at 10 uM after 48 hrs by sulphorhodamine B assay; conditions: read-out: GI; how it was run: as §1
SNB-75 = experiment: Cytotoxicity against human SNB75 cells assessed as growth inhibition at 10 uM after 48 hrs by sulphorhodamine B assay; conditions: SNB-75, 48 h, read-out: GI; how it was run: as §1
OVCAR-5 = experiment: Cytotoxicity against human OVCAR5 cells assessed as growth inhibition at 10 uM after 48 hrs by sulphorhodamine B assay; conditions: OVCAR-5, 48 h, read-out: GI; how it was run: as §1
T47D = experiment: Cytotoxicity against human T47D cells assessed as growth inhibition at 10 uM after 48 hrs by sulphorhodamine B assay; conditions: read-out: GI; how it was run: as §1
[1] = Cytotoxicity against human EKVX cells assessed as growth inhibition at 10 uM after 48 hrs by sulphorhodamine B assay; conditions: read-out: GI; how it was run: as §1
Hs-578T = experiment: Cytotoxicity against human Hs578T cells assessed as growth inhibition at 10 uM after 48 hrs by sulphorhodamine B assay; conditions: read-out: GI; how it was run: as §1
SK-OV-3 = experiment: Cytotoxicity against human SKOV3 cells assessed as growth inhibition at 10 uM after 48 hrs by sulphorhodamine B assay; conditions: SK-OV-3, 48 h, read-out: GI; how it was run: as §1
NCI-H522 = experiment: Cytotoxicity against human NCI-H522 cells assessed as growth inhibition at 10 uM after 48 hrs by sulphorhodamine B assay; conditions: NCI-H522, 48 h, read-out: GI; how it was run: as §1
K562 = experiment: Cytotoxicity against human K562 cells assessed as growth inhibition at 10 uM after 48 hrs by sulphorhodamine B assay; conditions: K562, 48 h, read-out: GI; how it was run: as §1
RXF 393 = experiment: Cytotoxicity against human RXF393 cells assessed as growth inhibition at 10 uM after 48 hrs by sulphorhodamine B assay; conditions: RXF 393, 48 h, read-out: GI; how it was run: as §1
HCT-15 = experiment: Cytotoxicity against human HCT15 cells assessed as growth inhibition at 10 uM after 48 hrs by sulphorhodamine B assay; conditions: HCT-15, 48 h, read-out: GI; how it was run: as §1
ACHN = experiment: Cytotoxicity against human ACHN cells assessed as growth inhibition at 10 uM after 48 hrs by sulphorhodamine B assay; conditions: read-out: GI; how it was run: as §1
MDA-MB-435 = experiment: Cytotoxicity against human MDA-MB-435 cells assessed as growth inhibition at 10 uM after 48 hrs by sulphorhodamine B assay; conditions: MDA-MB-435, 48 h, read-out: GI; how it was run: as §1
M14 = experiment: Cytotoxicity against human M14 cells assessed as growth inhibition at 10 uM after 48 hrs by sulphorhodamine B assay; conditions: M14, 48 h, read-out: GI; how it was run: as §1
OVCAR-4 = experiment: Cytotoxicity against human OVCAR4 cells assessed as growth inhibition at 10 uM after 48 hrs by sulphorhodamine B assay; conditions: OVCAR-4, 48 h, read-out: GI; how it was run: as §1
UACC-62 = experiment: Cytotoxicity against human UACC62 cells assessed as growth inhibition at 10 uM after 48 hrs by sulphorhodamine B assay; conditions: UACC-62, 48 h, read-out: GI; how it was run: as §1
SK-MEL-5 = experiment: Cytotoxicity against human SK-MEL-5 cells assessed as growth inhibition at 10 uM after 48 hrs by sulphorhodamine B assay; conditions: SK-MEL-5, 48 h, read-out: GI; how it was run: as §1
NCI/ADR-RES = experiment: Cytotoxicity against human NCI/ADR-RES cells assessed as growth inhibition at 10 uM after 48 hrs by sulphorhodamine B assay; conditions: read-out: GI; how it was run: as §1
DU-145 = experiment: Cytotoxicity against human DU145 cells assessed as growth inhibition at 10 uM after 48 hrs by sulphorhodamine B assay; conditions: DU-145, 48 h, read-out: GI; how it was run: as §1
HT-29 = experiment: Cytotoxicity against human HT-29 cells assessed as growth inhibition at 10 uM after 48 hrs by sulphorhodamine B assay; conditions: HT-29, 48 h, read-out: GI; how it was run: as §1
PC-3 = experiment: Cytotoxicity against human PC3 cells assessed as growth inhibition at 10 uM after 48 hrs by sulphorhodamine B assay; conditions: PC-3, 48 h, read-out: GI; how it was run: as §1

CC1CCCc2c1nc(NC(=S)NC(=O)c1ccccc1)c(C#N)c2-c1ccc(Cl)cc1 (configuration not stated)
inhibition of growth at 10 µM (RPMI-8226): 55%
inhibition of growth at 10 µM (NCI-H23): 10%
inhibition of growth at 10 µM (SF-295): 17.2%
inhibition of growth at 10 µM (HCT-116): 20%
inhibition of growth at 10 µM (UO-31): 33.2%
inhibition of growth at 10 µM (CAKI-1): 22.5%
inhibition of growth at 10 µM (U-251): 20%
inhibition of growth at 10 µM (IGROV-1): 32%
inhibition of growth at 10 µM (SK-MEL-2): 10.3%
inhibition of growth at 10 µM (A549): 16%
inhibition of growth at 10 µM (LOX IMVI): 11.1%
inhibition of growth at 10 µM (HL-60(TB)): 30%
inhibition of growth at 10 µM (HOP-92): 38.2%
inhibition of growth at 10 µM (MCF7): 12.1%
inhibition of growth at 10 µM (SF-268): < 10%
inhibition of growth at 10 µM (SNB-19): 14.1%
inhibition of growth at 10 µM (SR): < 10%
inhibition of growth at 10 µM (A498): 39%
inhibition of growth at 10 µM (MDA-MB-468): 14.5%
inhibition of growth at 10 µM (MOLT-4): 31%
inhibition of growth at 10 µM (CCRF-CEM): 27.6%
inhibition of growth at 10 µM (SNB-75): 15.7%
inhibition of growth at 10 µM (OVCAR-5): < 10%
inhibition of growth at 10 µM (T47D): 38.8%
inhibition of growth at 10 µM [1]: 16.7%
inhibition of growth at 10 µM (Hs-578T): 13.8%
inhibition of growth at 10 µM (SK-OV-3): 20%
inhibition of growth at 10 µM (NCI-H522): 27.5%
inhibition of growth at 10 µM (K562): 36.3%
inhibition of growth at 10 µM (RXF 393): < 10%
inhibition of growth at 10 µM (HCT-15): 11.6%
inhibition of growth at 10 µM (ACHN): 14%
inhibition of growth at 10 µM (MDA-MB-435): < 10%
inhibition of growth at 10 µM (M14): < 10%
inhibition of growth at 10 µM (OVCAR-4): 21.4%
inhibition of growth at 10 µM (UACC-62): 25.3%
inhibition of growth at 10 µM (SK-MEL-5): 17.7%
inhibition of growth at 10 µM (NCI/ADR-RES): < 10%
inhibition of growth at 10 µM (DU-145): < 10%
inhibition of growth at 10 µM (HT-29): < 10%
inhibition of growth at 10 µM (PC-3): 20.3%

COc1ccc(-c2c3c(nc4ncnc(N)c24)C(C)CCC3)cc1 (configuration not stated)
inhibition of growth at 10 µM (RPMI-8226): 25%
inhibition of growth at 10 µM (NCI-H23): < 10%
inhibition of growth at 10 µM (SF-295): < 10%
inhibition of growth at 10 µM (HCT-116): 14.2%
inhibition of growth at 10 µM (UO-31): 10.4%
inhibition of growth at 10 µM (CAKI-1): < 10%
inhibition of growth at 10 µM (U-251): 18.5%
inhibition of growth at 10 µM (IGROV-1): < 10%
inhibition of growth at 10 µM (SK-MEL-2): < 10%
inhibition of growth at 10 µM (A549): < 10%
inhibition of growth at 10 µM (LOX IMVI): 13%
inhibition of growth at 10 µM (HL-60(TB)): < 10%
inhibition of growth at 10 µM (HOP-92): 20.4%
inhibition of growth at 10 µM (MCF7): < 10%
inhibition of growth at 10 µM (SF-268): < 10%
inhibition of growth at 10 µM (SNB-19): 10%
inhibition of growth at 10 µM (SR): 17.3%
inhibition of growth at 10 µM (A498): < 10%
inhibition of growth at 10 µM (MDA-MB-468): 11.3%
inhibition of growth at 10 µM (MOLT-4): 14.3%
inhibition of growth at 10 µM (CCRF-CEM): 23%
inhibition of growth at 10 µM (SNB-75): 20.5%
inhibition of growth at 10 µM (OVCAR-5): < 10%
inhibition of growth at 10 µM (T47D): 47.7%
inhibition of growth at 10 µM [1]: 11.5%
inhibition of growth at 10 µM (Hs-578T): < 10%
inhibition of growth at 10 µM (SK-OV-3): < 10%
inhibition of growth at 10 µM (NCI-H522): < 10%
inhibition of growth at 10 µM (K562): 23.4%
inhibition of growth at 10 µM (RXF 393): 20.3%
inhibition of growth at 10 µM (HCT-15): 20%
inhibition of growth at 10 µM (ACHN): 10%
inhibition of growth at 10 µM (MDA-MB-435): < 10%
inhibition of growth at 10 µM (M14): < 10%
inhibition of growth at 10 µM (OVCAR-4): 12.6%
inhibition of growth at 10 µM (UACC-62): 20.9%
inhibition of growth at 10 µM (SK-MEL-5): 10%
inhibition of growth at 10 µM (NCI/ADR-RES): 16.3%
inhibition of growth at 10 µM (DU-145): < 10%
inhibition of growth at 10 µM (HT-29): < 10%
inhibition of growth at 10 µM (PC-3): 15%
